Assays:
[1] = biological target: Neuronal acetylcholine receptor; alpha4/beta2 (Rattus norvegicus, UniProt P09483+P12390); assay: Displacement of [3H]epibatidine from rat recombinant alpha4beta2 nAChR expressed in HEK293 cells; format: cell-based
[2] = biological target: Neuronal acetylcholine receptor; alpha4/beta4 (Rattus norvegicus, UniProt P09483+P12392); assay: Displacement of [3H]epibatidine from rat recombinant alpha-4-beta-4 nAChR expressed in HEK293 cells; format: cell-based
[3] = biological target: Neuronal acetylcholine receptor; alpha3/beta4 (Rattus norvegicus) (UniProt P04757+P12392); assay: Agonist activity at rat alpha-3-beta-4 nAChR expressed in HEK293 cells by FMP assay relative to acetylcholine; format: functional, cell-based
In short: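 Stable HEK293 line; cells plated 16-24 h, washed, then loaded 30 min at 37 °C with FMP dye in Krebs buffer pH 7.4. Fluorescence (ex 530/em 560 nm) was read before and up to 1 min after agonist addition. Concentration-response curves used maximal responses, fitted to a Hill equation for EC50 and Rmax. Run in duplicate, at least three times.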

[4] = biological target: T1, Neuronal acetylcholine receptor; alpha3/beta4 (Rattus norvegicus, UniProt P04757+P12392); assay: Displacement of [3H]epibatidine from rat recombinant alpha-3-beta-4 nAChR expressed in HEK293 cells; format: cell-based
T1 sequence (P04757 whole entry): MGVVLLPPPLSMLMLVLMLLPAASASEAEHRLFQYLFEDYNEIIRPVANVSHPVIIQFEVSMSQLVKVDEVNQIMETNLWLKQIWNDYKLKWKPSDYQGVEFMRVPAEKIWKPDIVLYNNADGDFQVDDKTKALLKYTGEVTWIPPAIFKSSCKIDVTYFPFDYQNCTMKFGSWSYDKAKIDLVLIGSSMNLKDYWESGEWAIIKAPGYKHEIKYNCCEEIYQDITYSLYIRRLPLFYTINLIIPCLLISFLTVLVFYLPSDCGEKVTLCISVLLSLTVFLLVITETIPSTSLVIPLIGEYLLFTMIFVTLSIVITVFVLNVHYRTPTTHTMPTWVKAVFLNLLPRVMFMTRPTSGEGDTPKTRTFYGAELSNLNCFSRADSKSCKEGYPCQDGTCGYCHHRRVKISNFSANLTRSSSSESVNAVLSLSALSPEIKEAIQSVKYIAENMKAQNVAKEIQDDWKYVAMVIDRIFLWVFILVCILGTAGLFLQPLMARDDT
T1 sequence (P12392 whole entry): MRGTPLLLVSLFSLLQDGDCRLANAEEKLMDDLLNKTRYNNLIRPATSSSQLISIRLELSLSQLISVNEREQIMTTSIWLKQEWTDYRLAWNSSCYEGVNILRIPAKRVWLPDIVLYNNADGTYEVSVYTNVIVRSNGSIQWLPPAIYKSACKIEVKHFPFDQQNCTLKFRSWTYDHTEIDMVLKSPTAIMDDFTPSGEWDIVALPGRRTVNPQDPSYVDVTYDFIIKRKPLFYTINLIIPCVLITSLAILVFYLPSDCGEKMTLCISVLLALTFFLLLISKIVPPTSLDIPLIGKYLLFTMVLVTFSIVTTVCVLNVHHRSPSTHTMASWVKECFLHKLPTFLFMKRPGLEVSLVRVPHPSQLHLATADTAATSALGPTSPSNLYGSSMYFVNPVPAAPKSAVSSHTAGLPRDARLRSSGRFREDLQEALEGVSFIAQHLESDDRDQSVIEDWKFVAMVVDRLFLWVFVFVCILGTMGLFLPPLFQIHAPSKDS

[5] = biological target: T2, Neuronal acetylcholine receptor; alpha4/beta2 (Homo sapiens, UniProt P17787+P43681); assay: Agonist activity at human alpha-4-beta-2 nAChR expressed in Xenopus oocytes by two-electrode voltage clamp technique; format: functional, cell-based, Oocyte
In short: (§1)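 Defolliculated Xenopus oocytes received 40-50 ng total cRNA of human α7, α3+β4 (1:1) or α4+β2 and were kept at 17 °C. Two-electrode clamp at -60 mV used 3 M KCl electrodes in Oocyte Ringer's pH 7.4, with 12 s agonist pulses 5 min apart at 2.5 mL/min. Peak current was normalized to saturating ACh in the same oocyte (10 mM α7; 1 mM α3β4, α4β2).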

[6] = biological target: T3, Neuronal acetylcholine receptor; alpha3/beta4 (Homo sapiens, UniProt P30926+P32297); assay: Agonist activity at human alpha3beta4 nAChR expressed in Xenopus oocytes by two-electrode voltage clamp technique at 320 uM relative to acetylcholine; format: functional, cell-based; conditions: Oocyte; in short: as §1
T3 sequence (P30926 whole entry): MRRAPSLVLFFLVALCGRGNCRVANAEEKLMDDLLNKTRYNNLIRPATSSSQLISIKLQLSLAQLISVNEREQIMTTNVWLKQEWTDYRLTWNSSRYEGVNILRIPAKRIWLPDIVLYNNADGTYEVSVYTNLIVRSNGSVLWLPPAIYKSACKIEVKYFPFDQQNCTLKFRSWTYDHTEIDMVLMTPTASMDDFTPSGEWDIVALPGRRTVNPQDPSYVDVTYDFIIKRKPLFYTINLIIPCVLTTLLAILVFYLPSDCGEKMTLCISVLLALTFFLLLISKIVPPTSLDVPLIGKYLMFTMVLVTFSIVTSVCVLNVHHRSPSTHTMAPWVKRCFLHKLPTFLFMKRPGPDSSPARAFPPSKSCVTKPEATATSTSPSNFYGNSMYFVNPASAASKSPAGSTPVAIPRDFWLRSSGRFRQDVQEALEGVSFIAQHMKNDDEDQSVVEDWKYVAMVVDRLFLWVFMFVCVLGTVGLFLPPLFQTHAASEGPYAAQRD
T3 sequence (P32297 whole entry): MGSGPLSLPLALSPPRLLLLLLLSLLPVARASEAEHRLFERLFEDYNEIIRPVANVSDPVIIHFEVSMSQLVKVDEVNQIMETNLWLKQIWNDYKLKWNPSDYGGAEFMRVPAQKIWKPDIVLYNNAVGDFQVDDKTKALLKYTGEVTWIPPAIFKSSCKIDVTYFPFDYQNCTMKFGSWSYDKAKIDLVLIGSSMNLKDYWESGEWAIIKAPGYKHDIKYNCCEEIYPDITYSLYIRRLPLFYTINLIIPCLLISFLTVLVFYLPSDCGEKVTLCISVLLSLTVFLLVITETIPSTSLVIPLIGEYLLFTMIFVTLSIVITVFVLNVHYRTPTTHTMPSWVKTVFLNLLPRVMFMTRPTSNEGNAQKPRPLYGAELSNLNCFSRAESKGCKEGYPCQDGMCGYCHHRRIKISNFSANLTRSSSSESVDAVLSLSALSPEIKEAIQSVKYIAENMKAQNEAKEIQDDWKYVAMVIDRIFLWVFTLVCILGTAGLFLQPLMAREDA

[7] = biological target: T3, Neuronal acetylcholine receptor; alpha3/beta4; assay: Agonist activity at human alpha-3-beta-4 nAChR expressed in Xenopus oocytes by two-electrode voltage clamp technique; format: functional, cell-based, Oocyte; in short: as §1
[8] = biological target: T2, Neuronal acetylcholine receptor; alpha4/beta2; assay: Agonist activity at human alpha-4-beta-2 nAChR expressed in Xenopus oocytes by two-electrode voltage clamp technique relative to acetylcholine; format: functional, cell-based; conditions: Oocyte; in short: as §1
[9] = biological target: T1, Neuronal acetylcholine receptor; alpha3/beta4; assay: Agonist activity at rat alpha-3-beta-4 nAChR expressed in HEK293 cells by FMP assay; format: functional, cell-based
In short: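 Stable HEK293 line; cells plated 16-24 h, washed, then loaded 30 min at 37 °C with FMP dye in Krebs buffer pH 7.4. Concentration-response curves used maximal responses, fitted to a Hill equation for EC50 and Rmax. Run in duplicate, at least three times.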

[10] = biological target: Neuronal acetylcholine receptor subunit alpha-7 (Rattus norvegicus, UniProt Q05941); assay: Displacement of [3H]MLA from rat alpha-7 nAChR/mouse 5HT3A chimera expressed in human tsA-201 cells
Chain of Neuronal acetylcholine receptor subunit alpha-7 (Rattus norvegicus, UniProt Q05941) (Q05941 23-502 limits assumed): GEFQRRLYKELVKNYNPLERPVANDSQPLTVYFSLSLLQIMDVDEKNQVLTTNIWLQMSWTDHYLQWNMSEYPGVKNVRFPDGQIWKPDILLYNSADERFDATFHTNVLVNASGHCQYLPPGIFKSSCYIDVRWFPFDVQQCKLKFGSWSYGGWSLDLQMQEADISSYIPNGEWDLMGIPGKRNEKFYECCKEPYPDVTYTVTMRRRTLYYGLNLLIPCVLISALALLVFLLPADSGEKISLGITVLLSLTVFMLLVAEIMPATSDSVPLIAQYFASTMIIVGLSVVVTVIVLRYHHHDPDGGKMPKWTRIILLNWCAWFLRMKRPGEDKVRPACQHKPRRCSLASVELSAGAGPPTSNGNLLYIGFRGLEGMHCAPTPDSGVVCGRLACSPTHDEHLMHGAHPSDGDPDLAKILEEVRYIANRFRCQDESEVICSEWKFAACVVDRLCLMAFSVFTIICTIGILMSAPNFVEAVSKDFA

[11] = biological target: T4, Neuronal acetylcholine receptor subunit alpha-7 (Homo sapiens, UniProt P36544); assay: Agonist activity at human alpha-7 nAChR expressed in Xenopus oocytes by two-electrode voltage clamp technique at 320 uM relative to acetylcholine; format: functional, cell-based; conditions: Oocyte; in short: as §1
T4 sequence (P36544 whole entry): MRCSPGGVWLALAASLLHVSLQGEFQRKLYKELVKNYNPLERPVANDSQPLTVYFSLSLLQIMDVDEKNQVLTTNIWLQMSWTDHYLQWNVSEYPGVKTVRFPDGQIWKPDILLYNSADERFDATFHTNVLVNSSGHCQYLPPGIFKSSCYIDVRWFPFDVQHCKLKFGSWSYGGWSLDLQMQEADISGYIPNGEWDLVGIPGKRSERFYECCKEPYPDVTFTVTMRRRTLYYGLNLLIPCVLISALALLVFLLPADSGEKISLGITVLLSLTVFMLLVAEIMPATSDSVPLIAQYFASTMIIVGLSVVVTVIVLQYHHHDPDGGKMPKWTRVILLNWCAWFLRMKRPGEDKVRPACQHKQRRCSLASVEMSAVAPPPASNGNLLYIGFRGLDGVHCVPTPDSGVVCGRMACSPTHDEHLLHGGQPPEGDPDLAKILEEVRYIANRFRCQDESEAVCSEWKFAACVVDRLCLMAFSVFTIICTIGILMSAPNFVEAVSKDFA

[12] = biological target: T4, Neuronal acetylcholine receptor subunit alpha-7; assay: Agonist activity at human alpha-7 nAChR expressed in Xenopus oocytes by two-electrode voltage clamp technique; format: functional, cell-based, Oocyte; in short: as §1

Chain of Neuronal acetylcholine receptor; alpha4/beta4 (P09483 whole entry): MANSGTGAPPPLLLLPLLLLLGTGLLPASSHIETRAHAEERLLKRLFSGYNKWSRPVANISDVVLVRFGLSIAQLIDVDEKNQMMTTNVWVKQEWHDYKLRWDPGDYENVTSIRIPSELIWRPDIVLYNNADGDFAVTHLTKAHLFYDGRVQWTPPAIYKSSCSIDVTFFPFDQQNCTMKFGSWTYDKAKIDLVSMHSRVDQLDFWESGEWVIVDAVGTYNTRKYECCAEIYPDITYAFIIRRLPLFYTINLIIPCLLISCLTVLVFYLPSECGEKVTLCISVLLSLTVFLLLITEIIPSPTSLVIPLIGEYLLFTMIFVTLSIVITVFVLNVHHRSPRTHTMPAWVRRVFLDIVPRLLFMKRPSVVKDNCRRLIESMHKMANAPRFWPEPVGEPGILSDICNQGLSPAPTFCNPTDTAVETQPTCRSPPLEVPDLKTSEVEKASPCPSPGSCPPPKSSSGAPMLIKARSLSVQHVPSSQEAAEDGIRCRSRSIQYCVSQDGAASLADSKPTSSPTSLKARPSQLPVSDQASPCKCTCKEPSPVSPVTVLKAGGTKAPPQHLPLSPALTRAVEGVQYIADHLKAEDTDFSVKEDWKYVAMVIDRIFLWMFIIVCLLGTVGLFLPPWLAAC
Chain of Neuronal acetylcholine receptor; alpha4/beta4 (P12392 whole entry): as the sequence (P12392 whole entry) above
Chain of Neuronal acetylcholine receptor; alpha4/beta2 (Rattus norvegicus, UniProt P09483+P12390) (P09483 whole entry): as the sequence (P09483 whole entry) above
Chain of Neuronal acetylcholine receptor; alpha4/beta2 (Rattus norvegicus, UniProt P09483+P12390) (P12390 whole entry): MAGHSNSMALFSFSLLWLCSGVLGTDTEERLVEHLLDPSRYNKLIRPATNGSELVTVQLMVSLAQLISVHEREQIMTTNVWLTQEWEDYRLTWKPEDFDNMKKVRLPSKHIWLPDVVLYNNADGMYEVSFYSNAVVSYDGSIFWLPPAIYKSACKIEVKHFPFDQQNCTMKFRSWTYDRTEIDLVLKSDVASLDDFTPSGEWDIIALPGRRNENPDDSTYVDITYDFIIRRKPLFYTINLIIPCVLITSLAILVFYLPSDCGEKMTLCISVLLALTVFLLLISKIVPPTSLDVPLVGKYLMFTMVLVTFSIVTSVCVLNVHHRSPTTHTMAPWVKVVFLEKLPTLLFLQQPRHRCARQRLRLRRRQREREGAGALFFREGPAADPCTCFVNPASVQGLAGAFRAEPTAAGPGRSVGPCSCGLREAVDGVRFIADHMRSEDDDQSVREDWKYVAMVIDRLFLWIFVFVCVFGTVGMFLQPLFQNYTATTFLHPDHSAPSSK

Row | Compound | Ki [1] [µM] | Ki [2] [µM] | Activity [3] [%] | Ki [4] [µM] | EC50 [5] [µM] | Activity [6] [%] | EC50 ([7]; read-out: EC50) [µM] | EC50 ([7]; read-out: pEC50 (converted)) [µM] | Activity [8] [%] | Ki ([9]; read-out: Ki) [µM] | Ki ([9]; read-out: pKi (converted)) [µM] | EC50 ([9]; read-out: EC50) [µM] | Ki [10] [µM] | EC50 ([9]; read-out: pEC50 (converted)) [µM] | Activity [11] [%] | EC50 ([12]; read-out: EC50) [µM] | EC50 ([12]; read-out: pEC50 (converted)) [µM]
1 | CC(CCOC(=O)N1CC(F)(F)C1)N(C)C (configuration not stated) | 0.058 | 1.6 | 75 |  |  |  |  |  |  |  |  |  |  |  |  |  | 
2 | CC1CN(C(=O)OCC[C@H](C)N(C)C)C1 | 0.057 | 7.1 |  | 100 |  |  |  |  |  |  |  |  |  |  |  |  | 
3 | CC(CCOC(=O)N1CCC1)N(C)C (configuration not stated) | 0.0051 | 0.19 | 106 | 11 | 7.1 | 23 | > 320 | > 316 | 66 | 0.023 | 25.1 |  |  |  |  |  | 
4 | CC(CCOC(=O)N1CCCC1)N(C)C (configuration not stated) | 0.21 | 2.2 |  | 25 |  |  |  |  |  |  |  |  |  |  |  |  | 
5 | CC(=O)OCCC(C)N(C)C (configuration not stated) | 0.065 | 0.37 | 97 | 4.1 |  |  |  |  |  |  |  | 23 | > 1000 |  |  |  | 
6 | CC(CCOC(=O)n1cccc1)N(C)C (configuration not stated) | 0.31 | 11 | 27 | 100 |  |  |  |  |  | 0.1 | 316 |  | > 1000 |  |  |  | 
7 | CC(CCOC(=O)N1CCC1(C)C)N(C)C (configuration not stated) | 0.21 | 3.2 | 90 | 25 |  |  |  |  |  | 0.051 | 50.1 |  |  |  |  |  | 
8 | CC(C)C(=O)OCCC(C)N(C)C (configuration not stated) | 0.03 | 0.76 | 100 | 8.5 |  |  |  |  |  |  |  | 24 | > 1000 |  |  |  | 
9 | CC(CCOC(=O)N(C)C)N(C)C (configuration not stated) | 0.02 | 0.15 | 105 | 0.42 |  |  |  |  |  | 0.0077 | 7.94 |  | > 1000 |  |  |  | 
10 | CC(CCOC(=O)C1CCC1)N(C)C (configuration not stated) | 0.1 | 0.46 | 85 | 3.5 |  |  |  |  |  |  |  | 8.5 | 290 |  |  |  | 
11 | CC(CCOC(=O)N1CCCCC1)N(C)C (configuration not stated) | 0.091 | 0.35 |  | 2.6 |  |  |  |  |  |  |  |  |  |  |  |  | 
12 | CC(CCOC(=O)c1ccccc1)N(C)C (configuration not stated) | 0.32 | 10 |  | 100 |  |  |  |  |  |  |  |  | 190 |  |  |  | 
13 | CC1CN(C(=O)OCC[C@@H](C)N(C)C)C1 | 0.00091 | 0.18 |  | 19 |  |  |  |  |  |  |  |  |  |  |  |  | 
14 | CC(CCOC(=O)N1CC(C)(C)C1)N(C)C (configuration not stated) | 0.058 | 0.72 | 43 | 300 |  |  |  |  |  | 0.3 | 316 |  |  |  |  |  | 
15 | CC(CCOC(=O)C1CC1)N(C)C (configuration not stated) | 0.0038 | 0.26 | 105 | 4.2 |  |  |  |  |  |  |  |  | 280 | 7.94 |  |  | 
16 | CC1CN(C(=O)OCCC(C)N(C)C)C1 (configuration not stated) | 0.0021 | 0.26 | 91 | 23 | 85 | 12 | > 320 | > 316 | 9.5 | 0.048 | 50.1 |  | > 1000 |  | 0.9 | > 320 | > 316
17 | CC(CCOC(=O)N1CCC1C)N(C)C (configuration not stated) | 0.015 | 0.23 | 89 | 2.5 |  |  |  |  |  | 0.0054 | 5.01 |  | > 1000 |  |  |  | 
